Measured values taken from ChEMBL document CHEMBL1765085, “Cytotoxic and apoptosis-inducing activities of triterpene acids from Poria cocos” (J Nat Prod, 2011).

What was measured:
Type in all cases: functional, cell-based
[1] = system: OVCAR-3; assay: Cytotoxicity in human OVCAR3 cells assessed as cell viability after 48 hrs by MTT assay; conditions: OVCAR-3, 48 h
How it was run: (§1)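 Growth conditions: RPMI 1640 for HL60, CRL1579, NIH:OVCAR-3, SK-BR-3, DU145 and PANC-1; D-MEM for A549; MEM for WI-38; all with 10% FBS and antibiotics, 37 °C, 5% CO2. Seeded at 3 × 10^3 cells/well (OVCAR-3 1 × 10^4), then treated 48 h with 10^-4 to 10^-6 M. MTT for 3 h, formazan dissolved in 0.04 M HCl/2-propanol, A570/630. IC50 (50% growth inhibition) from triplicates.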

[2] = system: HL-60; assay: Cytotoxicity in human HL60 cells assessed as cell viability after 48 hrs by MTT assay; conditions: HL-60, 48 h; how it was run: as §1
[3] = system: PANC-1; assay: Cytotoxicity in human PANC1 cells assessed as cell viability after 48 hrs by MTT assay; conditions: PANC-1, 48 h; how it was run: as §1
[4] = system: DU-145; assay: Cytotoxicity in human DU145 cells assessed as cell viability after 48 hrs by MTT assay; conditions: DU-145, 48 h; how it was run: as §1
[5] = Cytotoxicity in human AZ-521 cells assessed as cell viability after 48 hrs by MTT assay; conditions: AZ-521, 48 h
[6] = Cytotoxicity in human CRL1579 cells assessed as cell viability after 48 hrs by MTT assay; how it was run: as §1
[7] = system: A549; assay: Cytotoxicity in human A549 cells assessed as cell viability after 48 hrs by MTT assay; conditions: A549, 48 h; how it was run: as §1
[8] = system: SK-BR-3; assay: Cytotoxicity in human SK-BR-3 cells assessed as cell viability after 48 hrs by MTT assay; conditions: SK-BR-3, 48 h; how it was run: as §1

Compound | IC50 [1] | IC50 [2] | IC50 [3] | IC50 [4] | IC50 [5] | IC50 [6] | IC50 [7] | IC50 [8]
C=C(CC[C@@H](CO)[C@H]1[C@H](O)C[C@@]2(C)C3=C(CC[C@]12C)[C@@](C)(CCCO)[C@H](C(=C)C)CC3)C(C)C | > 100 µM | 2.9 µM | > 100 µM | > 100 µM | > 100 µM | 9.9 µM | 41.2 µM | 51.3 µM
C=C(CC[C@@H](C(=O)OC)[C@H]1[C@H](O)C[C@@]2(C)C3=CC[C@H]4C(C)(C)[C@H](O)CC[C@]4(C)C3=CC[C@]12C)C(C)(C)O | 67.5 µM | 6.9 µM | 71.3 µM | 28.9 µM | 14.4 µM | 76.5 µM | 41.4 µM | 27.5 µM
C=C(CC[C@@H](CO)[C@H]1[C@H](O)C[C@@]2(C)C3=CC[C@H]4C(C)(C)[C@H](O)CC[C@]4(C)C3=CC[C@]12C)C(C)(C)O | > 100 µM | 2.5 µM | > 100 µM | > 100 µM | > 100 µM | 14 µM | > 100 µM | > 100 µM
C=C(CC[C@@H](C(=O)OC)[C@H]1CC[C@@]2(C)C3=CC[C@H]4C(C)(C)C(=O)CC[C@]4(C)C3=CC[C@]12C)C(C)C | > 100 µM | 23.5 µM | > 100 µM | > 100 µM | 53.4 µM | 20.9 µM | 96.5 µM | 27.5 µM
C=C(CC[C@@H](CO)[C@H]1CC[C@@]2(C)C3=CC[C@H]4C(C)(C)[C@@H](O)CC[C@]4(C)C3=CC[C@]12C)C(C)C | 6.4 µM | 6.7 µM | 22.6 µM | > 100 µM | 12.5 µM | 2.8 µM | 4 µM | 11.7 µM
C=C(CC[C@@H](C(=O)O)[C@H]1[C@H](O)C[C@@]2(C)C3=CC[C@H]4C(C)(C)[C@H](O)CC[C@]4(C)C3=CC[C@]12C)C(C)(C)O | 9.5 µM |  | 67.4 µM | > 100 µM | 51.5 µM |  | 4 µM | 62.3 µM
C=C(CCC(C(=O)O)[C@H]1CC[C@@]2(C)C3=CC[C@H]4C(C)(C)C(=O)CC[C@]4(C)C3=CC[C@]12C)C(C)C (stereo not given in full) [DEHYDROEBURICONIC ACID] | 37.7 µM | 29.2 µM | 5.5 µM | > 100 µM | > 100 µM | 89.7 µM | 10 µM | 12.2 µM
C=C(CC[C@@H](C(=O)OC)[C@H]1[C@H](O)C[C@@]2(C)C3=CC[C@@H](C(=C)C)[C@](C)(CCC(=O)OC)C3=CC[C@]12C)C(C)C [DIMETHYL PORICOATE A] | 91.8 µM | 18.2 µM | > 100 µM | > 100 µM | 32.1 µM | > 100 µM | 79.6 µM | 32.2 µM
C=C(CC[C@@H](C(=O)OC)[C@H]1CC[C@@]2(C)C3=CC[C@@H](C(=C)C)[C@](C)(CCC(=O)OC)C3=CC[C@]12C)C(C)C [DIMETHYL PORICOATE C] | 23.6 µM | 2.4 µM | > 100 µM | > 100 µM | 19.8 µM | 27.8 µM | 83.8 µM | 23.9 µM
C=C(C)[C@@H]1CCC2=C(CC[C@]3(C)[C@@H]([C@@H](CCC=C(C)C)C(=O)OC)[C@H](O)C[C@@]23C)[C@@]1(C)CCC(=O)OC [DIMETHYL PORICOATE G] | 26.3 µM | 8.8 µM | > 100 µM | > 100 µM | 34.5 µM | 42.4 µM | 66 µM | 4.3 µM
C=C(CC[C@@H](C(=O)OC)[C@H]1[C@H](O)C[C@@]2(C)C3=C(CC[C@]12C)[C@@](C)(CCC(=O)OC)[C@H](C(=C)C)CC3)C(C)C [DIMETHYL PORICOATE H] | 49.5 µM | 3.6 µM | 44.9 µM | 28.9 µM | 14.6 µM | 97.6 µM | 13.5 µM | 15.9 µM
O=c1[nH]cc(F)c(=O)[nH]1 [FLUOROURACIL] | > 100 µM | 9.5 µM | 54.1 µM | > 100 µM | > 100 µM | > 100 µM |  | > 100 µM
C=C(CC[C@@H](C(=O)O)[C@H]1[C@H](O)C[C@@]2(C)C3=CC[C@@H](C(=C)C)[C@](C)(CCC(=O)O)C3=CC[C@]12C)C(C)C [PORICOIC ACID A] | > 100 µM |  | > 100 µM | > 100 µM | > 100 µM |  | > 100 µM | > 100 µM
C=C(CC[C@@H](C(=O)O)[C@H]1CC[C@@]2(C)C3=CC[C@@H](C(=C)C)[C@](C)(CCC(=O)O)C3=CC[C@]12C)C(C)C [PORICOIC ACID C] | 53.1 µM | 25.9 µM | 68.9 µM | 14.5 µM | 45.9 µM | > 100 µM | 27 µM | 23.9 µM
C=C(C)[C@@H]1CCC2=C(CC[C@]3(C)[C@@H]([C@@H](CCC=C(C)C)C(=O)O)[C@H](O)C[C@@]23C)[C@@]1(C)CCC(=O)O [PORICOIC ACID G] | > 100 µM |  | > 100 µM | > 100 µM | > 100 µM |  | > 100 µM | > 100 µM
C=C(CC[C@@H](C(=O)O)[C@H]1[C@H](O)C[C@@]2(C)C3=C(CC[C@]12C)[C@@](C)(CCC(=O)O)[C@H](C(=C)C)CC3)C(C)C [PORICOIC ACID H] | > 100 µM |  | > 100 µM | > 100 µM | > 100 µM |  | > 100 µM | > 100 µM
C=C(CC[C@@H](CO)[C@H]1CC[C@@]2(C)C3=CC[C@@H](C(=C)C)[C@](C)(CCCO)C3=CC[C@]12C)C(C)C [PORICOTRIOL C] | 70.3 µM | 12.3 µM | 91.3 µM | 20.3 µM | 13.3 µM | 76.4 µM | 80 µM | 11 µM
C=C(C)[C@@H]1CCC2=C(CC[C@]3(C)[C@@H]([C@H](CO)CCC=C(C)C)[C@H](O)C[C@@]23C)[C@@]1(C)CCCO [PORICOTRIOL G] | 43.5 µM | 7.5 µM | 17.9 µM | > 100 µM | 13.4 µM | 11.6 µM | 11 µM | 13 µM
